Hck Nef HTS: inhibitors of Nef-activated human Hck kinase, primary screen, biochemical, Z-Lyte FRET, 384-well, Hck-YEEI | Tyrosine-protein kinase HCK (Homo sapiens), P08631 | Recombinant Hck-YEEI plus Nef, Z-Lyte FRET kinase assay | inhibition, % at 20 µM | 220,000 compounds, 0.68% hits | AID 463187, 2010;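 active means Hck-Nef kinase inhibition above about 50%, limit read from the data; inactive means inhibition below that limit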;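 further: 0% = DMSO with Hck plus Nef and 100% = Hck alone without Nef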
Runt-CBFb FRET: inhibitors of RUNX1 Runt–CBFb binding, primary screen, biochemical, FRET, Cerulean-Runt, Venus-CBFb, uHTS. Runt-related transcription factor 1 (Homo sapiens) + Core-binding factor subunit beta …. 220,000 compounds, 0.46% hits. inhibition, % at 20 µM. Cerulean-Runt/Venus-CBFb FRET ratio 530/480, 1 h. AID 1496, 2009;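 active means inhibition over about 50% at 20 µM in the single-dose screen, limit read from the data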;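 further: 0% = DMSO wells and 100% = excess unlabeled CBFb competitor control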
Target sequence (Q01196 whole entry, looked up): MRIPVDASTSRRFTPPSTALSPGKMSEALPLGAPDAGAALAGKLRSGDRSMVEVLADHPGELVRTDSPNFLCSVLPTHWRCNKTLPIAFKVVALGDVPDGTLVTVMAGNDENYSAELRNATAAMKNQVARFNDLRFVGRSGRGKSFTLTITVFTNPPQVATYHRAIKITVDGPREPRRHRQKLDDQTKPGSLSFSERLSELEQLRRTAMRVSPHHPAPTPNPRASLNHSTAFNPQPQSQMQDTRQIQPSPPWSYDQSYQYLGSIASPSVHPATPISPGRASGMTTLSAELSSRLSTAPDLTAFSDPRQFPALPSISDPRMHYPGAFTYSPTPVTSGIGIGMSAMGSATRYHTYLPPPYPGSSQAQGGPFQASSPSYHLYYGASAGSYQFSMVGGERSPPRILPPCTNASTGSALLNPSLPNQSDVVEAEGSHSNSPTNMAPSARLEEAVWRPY
Target sequence (Q13951 whole entry, looked up): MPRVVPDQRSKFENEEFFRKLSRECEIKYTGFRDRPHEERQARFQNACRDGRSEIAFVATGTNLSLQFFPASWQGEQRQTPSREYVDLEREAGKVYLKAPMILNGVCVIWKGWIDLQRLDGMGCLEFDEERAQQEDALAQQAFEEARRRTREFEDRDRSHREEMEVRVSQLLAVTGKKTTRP
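test system = Cerulean-tagged RUNX1 Runt domain (FRET donor) fusion protein | reagent = Venus-CBFb binding partner, 100 nM | incubation = protein complex preformed 1 h, compound exposure 1 h, room temperature, dark | detection = FRET fluorescence | read-out basis = loss of energy transfer signal | controls = 5 µM unlabeled CBFb as full-inhibition high control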
RanGTP-Imp inh: inhibitors of RanGTP-importin-beta interaction, primary screen, biochemical, FRET, CFP-Ran, YFP-importin-beta, homogeneous; Ran GTPase (GTP-bound) - importin-beta complex; cell-free CFP-Ran/YFP-importin-beta FRET ratio; inhibition, % (concentration not given with the values); 300,000 compounds, 1.1% hits;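 active means more than half of the replicate wells show a fall in the fluorescence ratio signal beyond about 16%, limit read from the data, passing the limit was not always enough; inconclusive means exactly half of the replicate wells pass the set limit; inactive means fewer than half of replicates pass the limit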;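 further: 0% = DMSO wells and 100% = Ran loaded with GDP instead of GTP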
Runt-SMMHC FRET: inhibitors of RUNX1 Runt–CBFb-SMMHC binding, primary screen, biochemical, FRET, Cerulean-Runt, Venus-CBFb-SMMHC, uHTS | Runt-related transcription factor 1 (Homo sapiens) + Core-binding factor subunit beta … | Cerulean-Runt/Venus-CBFb-SMMHC FRET ratio 530/480, 1 h | inhibition, % at 20 µM | 220,000 compounds, 0.74% hits | AID 1434, 2008;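 active means mean inhibition across duplicate retests at 20 µM reaching about 50%, limit read from the data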;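 further: 0% = DMSO wells and 100% = wells with excess untagged CBFb-SMMHC; inhibitors lower the FRET ratio by blocking Runt binding to CBFb-SMMHC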
Hck Nef conf: retest of Hck:Nef kinase inhibitor hits, confirmation, biochemical, Z-Lyte FRET, 384-well, p-Tyr peptide counterscreen | shares compounds with Hck Nef HTS | Recombinant Hck-YEEI:Nef, Z-Lyte FRET kinase assay | calls only at 10 µM | 1,300 compounds, 28% hits;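 active means average inhibition of at least 50%, with Z-scores no higher than 3 in both the phospho-tyrosine peptide and fluorescence counterscreens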
* = called active by the depositor; i = inactive; ? = inconclusive; / = no result shown; + = active, no number. Hits are enriched below; roughly 1.9% of the tested compounds scored in any of these assays.

SMILES	Hck Nef HTS	Runt-CBFb FRET	RanGTP-Imp inh	Runt-SMMHC FRET	Hck Nef conf
c1ccc2[nH]c(CSc3nnc(-c4ccncc4)o3)nc2c1	-1.7	-0.8	6.0	-3.4	/
COc1ccccc1CNC(=O)c1c(N)n(CCCN2CCOCC2)c2nc3ccccc3nc12	52.3*	2.9	125.5*	38.3	i
CCOC(=O)c1c(S(=O)(=O)NCC(=O)Nc2cccc(C)c2)c(C)n(C)c1C	/	/	3.5	/	/
CCC(C)(C)NC(=O)C(c1ccc(OC)cc1)N(C(=O)CCC(=O)Nc1cc(C)on1)c1ccc2c(c1)OCO2 (stereo unspecified)	/	/	-0.3	/	/
Cc1cc(/C=N/Nc2ccc([N+](=O)[O-])cn2)c(C)n1-c1ccc(C(=O)O)cc1	79.4*	-13.7	4.8	-46.0	i
CC(=O)Nc1ncnc2c1c(-c1ccc(Cl)cc1)nn2C(C)(C)C	+	1.4	3.7	2.8	+
CCOc1cc(/C=N\Nc2nc(-c3ccc(C)cc3)c(NC(C)=O)s2)ccc1O	97.3*	6.7	2.2	-1.3	+
O=C1SC(SCc2ccccc2Cl)=N/C1=C\c1ccc(C(=O)O)cc1	63.2*	2.7	-2.3	0.7	i
Cc1ccccc1Cn1ccc(NC(=O)c2cc3nc(-c4ccco4)cc(C(F)(F)F)n3n2)n1	5.5	5.0	54.2*	-4.1	/
Cc1ccc(C2NC(=O)c3ccccc3N2)s1 (stereo unspecified)	1.0	-1.6	1.7	-3.7	/
C(=N\NCc1ccccc1)/c1ccc2nccnc2c1	68.4*	1.0	1.0	-5.0	+
O=C(O)c1cccc(-n2cccc2/C=C2/NC(=O)N(c3cccc(Cl)c3)C2=O)c1	46.9	20.3	-0.1	28.9	/
O=C(O)Cn1nnc(-c2ccc(OCc3ccccc3)cc2)n1	/	/	2.0	/	/
C=CCN(C(=O)CSC1=NC(=O)CN1C(C)=O)c1nc(C)c(-c2ccccc2)s1	29.4	-4.1	?	-5.3	/
Cn1cccc1/C=C1\SC(=Nc2cccc(O)c2)NC1=O	84.7*	1.4	5.8	6.7	+
CCN(CC)c1ccc2c(O)cc(=O)oc2c1	20.0	-0.5	5.1	-5.1	/
Cc1cc(C)c2c(=O)n(CC(=O)NC3CCCC3)sc2n1	-140.6	1.5	-1.9	52.6*	/
CCNC(=O)NC(=O)C(C)OC(=O)c1cccn1C (stereo unspecified)	-3.6	-0.6	-2.7	-5.0	/
O=C(O)COc1ccc(/C=N/NC(=O)c2ccc(-c3csc(Nc4ccc(Cl)cc4)n3)cc2)cc1	75.0*	28.4	1.8	-103.2	+
Cc1cc(-c2nc3cccnc3s2)ccc1NS(=O)(=O)c1cccs1	94.6*	127.8*	91.8*	107.3*	i
CCOc1ccc(S(=O)(=O)N2CCCCC2)c(C)c1C	82.8*	-4.3	3.8	-4.3	i
O=C(NC1=NCCS1)c1cc(-c2cccs2)nc2ccccc12	14.9	1.0	5.0	-1.4	/
Clc1ccc(Nc2ccccc2)nn1	10.0	1.4	?	-3.0	/
CC1CCCCN1C(=O)Cn1cnc2cc([N+](=O)[O-])ccc2c1=O (stereo unspecified)	15.5	-1.3	2.2	-2.3	/
Cc1ccc(O)c(-c2cc(-c3ccccc3C)[nH]n2)c1	51.7*	-0.1	-2.3	-1.0	+
SMILES	Hck Nef HTS	Runt-CBFb FRET	RanGTP-Imp inh	Runt-SMMHC FRET	Hck Nef conf
CC1(C)Cc2c(C#N)c(NCC3CCCO3)nc(-c3ccco3)c2CO1 (stereo unspecified)	55.9*	11.3	9.2	6.1	i
CCN(CC)c1nc(NN)nc(Nc2ccc(C)c(Cl)c2)n1	/	/	1.0	/	/
COc1ccc(CNC(=O)c2ccc3c(c2)NC(=O)C(C)S3)cc1 (stereo unspecified)	20.2	14.6	5.9	-3.2	/
Cc1cc(C)c2c(N)c(C(=O)C(C)(C)C)sc2n1	-5.2	92.7*	1.2	91.7*	/
CN(CC(=O)Nc1ccc(F)cc1)C(=O)COC(=O)CNC(=O)c1sc2ccccc2c1Cl	/	/	1.6	/	/
COc1cc(OC)c2cc(C(=O)N[C@@H](Cc3ccccc3)C(=O)O)n(C)c2c1	/	/	1.1	/	/
COc1ccc(C(=O)Oc2ccc3ccc(=O)oc3c2)cc1	/	/	0.2	/	/
O=C(O)C1CCCCC1C(=O)Nc1cccc(Cl)c1Cl (stereo unspecified)	0.2	-2.3	0.5	-8.0	/
CCn1c(SCC(=O)NCC2CCCO2)nnc1-c1ccc(Cl)cc1 (stereo unspecified)	-11.4	-1.2	25.7*	-2.4	/
COC(=O)COc1ccc(C2Nc3c(Cl)ccc(C(=O)O)c3C3C=CCC32)cc1 (stereo unspecified)	76.2*	18.9	3.2	-2.9	i
CCOC(=O)C1=C(C)C(c2ccccc2O)NC(=O)N1 (stereo unspecified)	56.6*	1.2	-1.0	0.9	i
COc1cc(S(=O)(=O)NC2CCCCC2C)ccc1F (stereo unspecified)	/	/	-2.6	/	/
COC(=O)c1ccccc1NC(=O)c1ccc2c(c1)C(=O)N(Cc1ccco1)C2=O	58.5*	/	?	/	i
CC(C)(C)OC(=O)N1CCN(c2ccc([N+](=O)[O-])cc2)CC1	26.4	-5.0	-1.3	-4.2	/
O=C(Cc1nc2ccccc2[nH]1)c1ccc(Br)cc1	-31.4	0.4	8.0	-0.8	/
Cc1cc2oc(=O)c3c(c2cc1OC(=O)c1ccco1)CCCC3	17.1	-0.6	-3.3	-3.7	/
CCOc1ccccc1-n1c(C)cc(C=O)c1C	2.0	-1.7	-2.6	-1.3	/
CCc1cc2c(C)cc(=O)oc2cc1OC(=O)C1CCCN1C(=O)OC(C)(C)C (stereo unspecified)	74.9*	30.4	4.3	74.7*	i
COc1cc(/C=C2/C(=N)N3C(c4ccccc4)=CSC3=NC2=O)ccc1OCC(=O)O	79.0*	-0.6	3.6	-16.1	+
CCCNC(=O)[C@@H]1CCCN1C(=O)[C@@H]1Cc2ccccc2CN1	/	/	-6.0	/	/
CC(=O)N/C(=N/c1nc(C)cc(C)n1)Nc1ccc(C)cc1C	/	/	3.2	/	/
Cc1cc(C2=NNC(=Nc3ccc(S(=O)(=O)N4CCOCC4)cc3)SC2)c(C)n1C	62.7*	9.5	-1.3	1.7	i
COc1ccc(N/N=C(/C(N)=O)C2=NC(C)(C)Cc3ccccc32)cc1	54.0*	-5.1	3.2	-5.0	/
COc1ccc(S(=O)(=O)NNC(=O)Nc2ccc(F)cc2)cc1	/	/	-2.1	/	/
CCOc1ccc(S(=O)(=O)N(CC)CC(=O)NCc2ccccn2)cc1C	/	/	2.4	/	/
O=C(CN(Cc1ccccc1F)S(=O)(=O)c1ccc(Cl)cc1)NCC1CCCO1 (stereo unspecified)	/	/	-1.3	/	/

Bioassay records deposited in PubChem BioAssay by several laboratories.
